Where a chain is given by its changes, count along the chain named. Read-outs that look alike come from different tables or passages of the source.
Tests used:
[1] = system: CHM20 (S5 domain exchanged between RETα and OLFα); test: Genistein inhibition of closed chimeric channel CHM20; assay type: biochemical, bovine/rat; conditions: closed channels
Summary of the method: (§1)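 Chimeric RETα/OLFα channels were expressed in Xenopus oocytes (50 nl of 50 ng/μl RNA, 2–7 d), and the vitelline membrane was removed. Inside-out patches were bathed in symmetrical 115 mM NaCl, 5 mM EGTA, 1 mM EDTA, 5 mM HEPES, pH 7.5, held at −75 mV. Test compound was preapplied 1 min to closed channels, then saturating 2 mM cGMP; residual current normalized to Imax.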

[2] = system: CHM16 (switched NH2-terminal domain through part of S1); test: Genistein inhibition of closed chimeric channel CHM16; assay type: biochemical, bovine/rat; conditions: closed channels; behaved like parent channel
Summary of the method: as §1

[3] = target: T1, α-subunit of the bovine retinal rod CNG channel (RETα) (Bos taurus, UniProt Q00194); assay type: biochemical; conditions: for Ki: Ki (apparent affinity)
T1 sequence (Q00194 1-690): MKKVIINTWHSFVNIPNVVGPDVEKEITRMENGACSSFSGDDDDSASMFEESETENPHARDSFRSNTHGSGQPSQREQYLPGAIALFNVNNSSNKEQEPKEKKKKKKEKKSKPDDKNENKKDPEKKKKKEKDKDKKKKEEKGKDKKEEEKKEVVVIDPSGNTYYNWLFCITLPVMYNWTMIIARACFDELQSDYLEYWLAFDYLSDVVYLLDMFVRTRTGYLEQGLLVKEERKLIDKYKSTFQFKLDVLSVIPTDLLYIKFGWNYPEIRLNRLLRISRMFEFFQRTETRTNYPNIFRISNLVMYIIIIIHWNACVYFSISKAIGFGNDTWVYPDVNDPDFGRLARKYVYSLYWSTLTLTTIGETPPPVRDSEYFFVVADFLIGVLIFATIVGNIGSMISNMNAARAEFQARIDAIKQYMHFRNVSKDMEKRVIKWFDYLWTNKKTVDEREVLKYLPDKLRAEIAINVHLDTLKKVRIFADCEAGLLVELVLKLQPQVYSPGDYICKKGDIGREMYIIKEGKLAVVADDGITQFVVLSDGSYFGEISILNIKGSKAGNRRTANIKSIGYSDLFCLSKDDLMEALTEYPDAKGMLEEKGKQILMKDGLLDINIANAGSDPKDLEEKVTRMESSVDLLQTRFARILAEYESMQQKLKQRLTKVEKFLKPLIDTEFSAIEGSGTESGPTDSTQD
Summary of the method: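 RETα was expressed in oocytes from 50 nl of 50 ng/μl RNA. Inside-out patches were held at −75 mV in symmetrical NaCl/EGTA/EDTA/HEPES, pH 7.5, with solution exchange within 50 ms. Current was normalized to Imax: residual current after 1 min preexposure then 2 mM cGMP, or steady-state current with compound added during 2 mM cGMP. Ki and Hill coefficient came from a modified Hill fit; τa from single-exponential fits; mean ± SEM.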

[4] = system: CHM18 (OLFα with a RETα cyclic nucleotide–binding domain); test: Genistein inhibition of closed chimeric channel CHM18; assay type: biochemical, bovine/rat; conditions: closed channels
Summary of the method: as §1

[5] = system: CHM 15 (switched NH2-terminal domain through part of S1); test: Genistein inhibition of closed chimeric channel CHM 15; assay type: biochemical, bovine/rat; conditions: closed channels; behaved like parent channel
Summary of the method: as §1

[6] = system: CHM 19 (RETα with the OLFα pore); test: Genistein inhibition of closed chimeric channel CHM 19; assay type: biochemical, bovine/rat; conditions: closed channels
Summary of the method: as §1

[7] = system: CHM11 (RETα with OLFα pore module: S5, P region, S6, initial C-linker); test: Genistein inhibition of chimeric channel CHM11; assay type: biochemical, bovine/rat
[8] = system: CHM 30 (converse substitution in OLFα background); test: Genistein inhibition of closed chimeric channel CHM 30; assay type: biochemical, bovine/rat; conditions: closed channels
[9] = system: CHM34 (converse substitution in OLFα background); test: Genistein inhibition of closed chimeric channel CHM34; assay type: biochemical, bovine/rat; conditions: closed channels
[10] = target: T2, CHM35 (RETα with Q417 substituted with a histidine) (Bos taurus, UniProt Q00194, Q417H); test: Genistein inhibition of closed chimeric channel CHM35; assay type: biochemical, bovine/rat; conditions: closed channels
T2 sequence (Q00194 1-690 Q417H): T1 sequence (Q00194 1-690) with Q417H
Summary of the method: as §1

[11] = system: α-subunit of the rat olfactory CNG channel (OLFα); conditions: ref Molokanova et al. 2000; cited from earlier work
[12] = system: CHM 14 (OLFα except for mid-S1 through S4); test: Genistein inhibition of closed chimeric channel CHM 14; assay type: biochemical, bovine/rat; conditions: closed channels
Summary of the method: as §1

[13] = system: CHM22 (S5 domain exchanged between RETα and OLFα); test: Genistein inhibition of closed chimeric channel CHM22; assay type: biochemical, bovine/rat; conditions: closed channels
Summary of the method: as §1

## O=c1c(-c2ccc(O)cc2)coc2cc(O)cc(O)c12 [genistein]
[1]
  effect of domain exchange on genistein inhibition: did not alter genistein inhibition
[2]
  effect of domain switch on genistein inhibition: had no effect
[3]; closed channels
  Ki: 4.3 ± 0.9 µM
  Hill coefficient of genistein inhibition: 1.97 ± 0.08
  dissociation of genistein–PTK from closed channels (time): > 1 min
[3]; fully activated channels (saturating cGMP)
  Ki: 84.1 ± 6.8 µM
[3]; closed channels pretreated with Ni^2+ and genistein for 1 min
  residual current, of maximal current: 32.1 ± 3.4%
[3]; closed channels pretreated with genistein alone
  residual current, of maximal current: 1.3 ± 0.8%
[3]; closed channels, 10 μM genistein
  association time constant (τa): 9.1 ± 0.4 s
[3]; closed channels, 25 μM genistein
  association time constant (τa): 8.9 ± 0.6 s
[3]; closed channels, 100 μM genistein
  association time constant (τa): 8.6 ± 0.7 s
[3]; closed channels, first of two exponentials, 1-s cGMP puffs every 15 s
  dissociation time constant: 66 s
[3]; closed channels, second of two exponentials, 1-s cGMP puffs every 15 s
  dissociation time constant: 808 s
[3]; closed channels, single exponential fit, Fig. 2 A, 100 μM genistein
  association time constant (τa): 9.3 s
[3]; fully activated channels
  Hill coefficient of genistein inhibition: 1.02 ± 0.03
[3]; fully activated channels, 25 μM genistein
  association time constant (τa): 12.1 ± 0.6 s
[3]; fully activated channels, 100 μM genistein
  association time constant (τa): 12.6 ± 0.7 s
[3]; fully activated channels, 250 μM genistein
  association time constant (τa): 12.6 ± 0.9 s
[3]; fully activated channels, single exponential fit, Fig. 2 B
  association time constant (τa): 13.1 s
[3]; fully activated channels, single exponential, after 1 min preexposure
  dissociation time constant: 14.4 s
[3]; fully activated channels, steady-state current in saturating cGMP
  efficacy of genistein inhibition: 65 ± 6%
[3]; genistein applied on fully activated channels
  change in cGMP sensitivity: fourfold decrease
[3]; read-out: inhibition of macroscopic current
  inhibition at 100 µM: 41%
[3]; saturating cGMP plus genistein, Fig. 3 B protocol
  fraction of steady-state current from channels devoid of genistein–PTK: < 60%
[4]
  genistein inhibition: no inhibition
[5]
  effect of domain switch on genistein inhibition: had no effect
[6]
  effect of domain exchange on genistein inhibition: did not alter genistein inhibition
[7]; closed state, 500 μM genistein
  maximal inhibition: ~15%
[7]; open state, up to 500 μM genistein
  genistein sensitivity: completely insensitive
[8]
  genistein inhibition: neither substitution introduced genistein inhibition
[9]
  genistein inhibition: neither substitution introduced genistein inhibition
[10]
  genistein inhibition: did not reduce genistein inhibition
[11]
  genistein inhibition: do not exhibit genistein inhibition
[12]
  genistein inhibition: not inhibited
[13]
  effect of domain exchange on genistein inhibition: did not alter genistein inhibition

— article PMC2225614 (The Journal of General Physiology, 2001)
